Here are results for 3 compounds from ChEMBL document CHEMBL4118021, “Studies of TAK1-centered polypharmacology with novel covalent TAK1 inhibitors” (Bioorg Med Chem, 2017).

Active and inactive are the calls of the source. No cut-off for these calls is given here.

In experiment [1] the target is Serine/threonine-protein kinase MARK2 (Homo sapiens) (UniProt Q7KZI7). The experiment is described as follows: Inhibition of MARK2 in human SKCO1 cells at 1 uM after 4 hrs using biotin labeled EVAVKIIDK probe by mass-spectrometric analysis relative to control. It is filed as cell-based.
The target in experiment [2] is NUAK family SNF1-like kinase 2 (Homo sapiens) (UniProt Q9H093). The experiment is described as follows: Inhibition of NuaK2 in human SKCO1 cells at 1 uM after 4 hrs using biotin labeled LVAIKSIR probe by mass-spectrometric analysis relative to control. It is filed as cell-based.
Experiment [3] has as its target T1, Dual specificity mitogen-activated protein kinase kinase 6 (Homo sapiens) (UniProt P52564).
T1 sequence (whole entry): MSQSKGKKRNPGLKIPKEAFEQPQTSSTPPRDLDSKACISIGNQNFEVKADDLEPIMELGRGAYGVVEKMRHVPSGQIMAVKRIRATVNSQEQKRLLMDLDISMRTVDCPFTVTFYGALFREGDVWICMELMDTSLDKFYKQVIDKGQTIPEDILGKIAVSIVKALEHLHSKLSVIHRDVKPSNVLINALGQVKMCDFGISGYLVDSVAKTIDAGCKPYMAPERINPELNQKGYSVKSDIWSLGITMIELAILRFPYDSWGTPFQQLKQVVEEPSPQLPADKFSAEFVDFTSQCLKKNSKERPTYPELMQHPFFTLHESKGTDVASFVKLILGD
In words: Inhibition of MAP2K6 in human SKCO1 cells at 1 uM after 4 hrs using biotin labeled DVKPSNVLINALGQVK probe by mass-spectrometric analysis relative to control. It is filed as cell-based.

In experiment [4] the target is Platelet-derived growth factor receptor beta (Homo sapiens) (UniProt P09619). The experiment is described as follows: Inhibition of human PDGFRB (582 to 1009 residues) expressed in bacterial expression system assessed as enzyme activity at 10 uM by KINOMEScan assay relative to control. The arrangement: scale not given: the % may be the effect or the level left. In outline:
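In vitro ATP-site competition binding assay across a panel of 456 kinases, with compound tested at 1 and 10 μM.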

Another experiment has as its system BaF3. The experiment is described as follows: Antiproliferative activity against mouse BA/F3 cells harboring KRAS G12D mutant after 72 hrs by CellTiter-Glo assay. It is filed as functional, cell-based. As to conditions: BaF3, 72 h. On the technique in general: Cellular ATP, detected with luciferase, serves as a proxy for viable cell number.
Experiment [5] has as its target Thioredoxin (Homo sapiens) (UniProt P10599). The experiment is described as follows: Binding affinity to TXN in human NCI-H23 cells at 1 uM by mass spectrometry based pull down assay. It is filed as cell-based.
The target in experiment [6] is Apoptosis regulator BAX (Homo sapiens) (UniProt Q07812). In words: Binding affinity to BAX in human NCI-H23 cells at 1 uM by mass spectrometry based pull down assay. It is filed as cell-based.
Experiment [7] has as its target Nuclear pore complex protein Nup155 (Homo sapiens) (UniProt O75694). The experiment is described as follows: Binding affinity to NUP155 in human NCI-H23 cells at 1 uM by mass spectrometry based pull down assay. It is filed as cell-based.
The target of experiment [8] is Glyoxalase domain-containing protein 4 (Homo sapiens) (UniProt Q9HC38). In words: Binding affinity to GLOD4 in human NCI-H23 cells at 1 uM by mass spectrometry based pull down assay. It is filed as cell-based.
Experiment [9] deals with T2, 80S Ribosome (Homo sapiens) (UniProt P08865+P42677+P62753+P15880+P23396+P61247+P62701+P22090+P46782+P62081+P62241+P46781+P46783+P62280+P25398+P62277+P62263+P62841+P62244+P62249+P08708+P62269+P39019+P60866+P63220+P62266+P62847+P62851+P62854+P62979+P62857+P62273+P62861+P39023+P36578+P46777+Q02878+P18124+P62424+P62917+P32969+P27635+P62906+P62913+P30050+P26373+P40429+P50914+P61313+P18621+Q07020+Q02543+P84098+P46778+P35268+P62829+P62750+P83731+P61254+P61353+P46776+P46779+P47914+P62888+P62899+P62910+P49207+P42766+P18077+Q9Y3U8+P83881+P61927+P61513+P63173+P62891+P62945+P05388+P05386). The experiment is described as follows: Binding affinity to RPL28 in human NCI-H23 cells at 1 uM by mass spectrometry based pull down assay. It is filed as cell-based.

The target of experiment [10] is Glutamine--fructose-6-phosphate aminotransferase [isomerizing] 1 (Homo sapiens) (UniProt Q06210). In words: Binding affinity to GFPT1 in human NCI-H358 cells at 1 uM by mass spectrometry based pull down assay. It is filed as cell-based.
The target of experiment [11] is Myeloid leukemia factor 2 (Homo sapiens) (UniProt Q15773). The experiment is described as follows: Binding affinity to MLF2 in human NCI-H23 cells at 1 uM by mass spectrometry based pull down assay. It is filed as cell-based.
In experiment [12] the target is Protein disulfide-isomerase A4 (Homo sapiens) (UniProt P13667). In words: Binding affinity to PDIA4 in human NCI-H358 cells at 1 uM by mass spectrometry based pull down assay. It is filed as cell-based.
Experiment [13] addresses T2, 80S Ribosome (Homo sapiens). The experiment is described as follows: Binding affinity to RPLP1 in human NCI-H23 cells at 1 uM by mass spectrometry based pull down assay. It is filed as cell-based.
Experiment [14] deals with T3, Dual specificity mitogen-activated protein kinase kinase 4 (Homo sapiens) (UniProt P45985).
T3 sequence (whole entry): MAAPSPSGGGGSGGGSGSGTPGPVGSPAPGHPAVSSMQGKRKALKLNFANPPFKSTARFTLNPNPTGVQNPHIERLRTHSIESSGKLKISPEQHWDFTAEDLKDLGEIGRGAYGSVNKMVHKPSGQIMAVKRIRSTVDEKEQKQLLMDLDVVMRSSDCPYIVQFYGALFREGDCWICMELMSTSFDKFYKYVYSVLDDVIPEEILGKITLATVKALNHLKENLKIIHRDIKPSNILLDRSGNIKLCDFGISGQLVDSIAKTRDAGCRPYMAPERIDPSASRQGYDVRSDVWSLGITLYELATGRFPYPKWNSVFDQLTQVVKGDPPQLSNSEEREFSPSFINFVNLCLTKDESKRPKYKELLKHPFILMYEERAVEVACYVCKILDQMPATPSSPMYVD
In words: Binding affinity to MAP2K4 in human NCI-H23 cells at 1 uM by mass spectrometry based pull down assay. It is filed as cell-based.

Experiment [15] addresses Phosphoinositide 3-kinase regulatory subunit 4 (Homo sapiens) (UniProt Q99570). The experiment is described as follows: Binding affinity to PIK3R4 in human NCI-H23 cells at 1 uM by mass spectrometry based pull down assay. It is filed as cell-based.
The target in experiment [16] is Actin-related protein 2 (Homo sapiens) (UniProt P61160). In words: Binding affinity to ACTR2 in human NCI-H358 cells at 1 uM by mass spectrometry based pull down assay. It is filed as cell-based. In a few lines:
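NCI-H23 or NCI-H358 cells were grown and lysed. Lysates were incubated overnight at 4 °C with 1 μM biotinylated covalent probe or DMSO, then pulled down on streptavidin beads. Proteins were run on polyacrylamide gels and stained with Coomassie. Bands were excised, digested and identified by mass spectrometry.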

Experiment [17] addresses Membrane-associated progesterone receptor component 1 (Homo sapiens) (UniProt O00264). In words: Binding affinity to PGRMC1 in human NCI-H358 cells at 1 uM by mass spectrometry based pull down assay. It is filed as cell-based.
The target of experiment [18] is Cyclin-G-associated kinase (Homo sapiens) (UniProt O14976). In words: Binding affinity to GAK in human NCI-H358 cells at 1 uM by mass spectrometry based pull down assay. It is filed as cell-based.
Sequence of Cyclin-G-associated kinase (Homo sapiens) (O14976 whole entry): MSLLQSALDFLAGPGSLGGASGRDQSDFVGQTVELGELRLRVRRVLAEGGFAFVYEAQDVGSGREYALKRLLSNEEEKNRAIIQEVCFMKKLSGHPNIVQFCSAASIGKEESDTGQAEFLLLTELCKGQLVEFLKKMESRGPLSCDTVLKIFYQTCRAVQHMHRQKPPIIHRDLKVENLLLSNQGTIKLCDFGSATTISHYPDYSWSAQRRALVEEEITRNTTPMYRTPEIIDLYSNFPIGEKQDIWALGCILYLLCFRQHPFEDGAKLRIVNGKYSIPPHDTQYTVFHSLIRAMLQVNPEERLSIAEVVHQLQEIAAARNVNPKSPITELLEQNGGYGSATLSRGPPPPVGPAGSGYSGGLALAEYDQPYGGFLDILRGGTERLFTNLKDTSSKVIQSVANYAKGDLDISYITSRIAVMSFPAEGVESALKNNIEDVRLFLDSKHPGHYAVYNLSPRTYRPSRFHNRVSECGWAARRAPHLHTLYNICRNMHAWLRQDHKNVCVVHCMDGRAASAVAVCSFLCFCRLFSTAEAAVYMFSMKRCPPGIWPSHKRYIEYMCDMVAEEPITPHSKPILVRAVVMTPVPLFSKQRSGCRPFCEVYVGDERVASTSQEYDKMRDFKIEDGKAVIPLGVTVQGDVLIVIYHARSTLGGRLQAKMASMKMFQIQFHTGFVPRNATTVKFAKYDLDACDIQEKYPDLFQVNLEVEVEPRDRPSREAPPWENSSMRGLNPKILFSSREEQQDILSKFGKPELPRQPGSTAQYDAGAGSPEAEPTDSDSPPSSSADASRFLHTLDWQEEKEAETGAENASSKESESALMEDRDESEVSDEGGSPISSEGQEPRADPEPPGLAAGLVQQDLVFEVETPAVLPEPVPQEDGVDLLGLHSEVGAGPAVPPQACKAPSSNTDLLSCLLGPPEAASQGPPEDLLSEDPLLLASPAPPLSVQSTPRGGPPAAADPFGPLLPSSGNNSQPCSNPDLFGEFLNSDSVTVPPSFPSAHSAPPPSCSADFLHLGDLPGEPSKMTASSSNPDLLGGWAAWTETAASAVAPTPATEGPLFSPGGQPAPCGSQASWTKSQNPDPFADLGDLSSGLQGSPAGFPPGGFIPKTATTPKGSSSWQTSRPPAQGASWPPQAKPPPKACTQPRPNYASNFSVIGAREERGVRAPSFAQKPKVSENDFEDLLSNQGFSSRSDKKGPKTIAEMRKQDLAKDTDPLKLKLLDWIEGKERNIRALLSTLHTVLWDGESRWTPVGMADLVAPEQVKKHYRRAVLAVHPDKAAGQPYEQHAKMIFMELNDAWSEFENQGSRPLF

Sequence of Protein disulfide-isomerase A4 (Homo sapiens) (P13667 whole entry): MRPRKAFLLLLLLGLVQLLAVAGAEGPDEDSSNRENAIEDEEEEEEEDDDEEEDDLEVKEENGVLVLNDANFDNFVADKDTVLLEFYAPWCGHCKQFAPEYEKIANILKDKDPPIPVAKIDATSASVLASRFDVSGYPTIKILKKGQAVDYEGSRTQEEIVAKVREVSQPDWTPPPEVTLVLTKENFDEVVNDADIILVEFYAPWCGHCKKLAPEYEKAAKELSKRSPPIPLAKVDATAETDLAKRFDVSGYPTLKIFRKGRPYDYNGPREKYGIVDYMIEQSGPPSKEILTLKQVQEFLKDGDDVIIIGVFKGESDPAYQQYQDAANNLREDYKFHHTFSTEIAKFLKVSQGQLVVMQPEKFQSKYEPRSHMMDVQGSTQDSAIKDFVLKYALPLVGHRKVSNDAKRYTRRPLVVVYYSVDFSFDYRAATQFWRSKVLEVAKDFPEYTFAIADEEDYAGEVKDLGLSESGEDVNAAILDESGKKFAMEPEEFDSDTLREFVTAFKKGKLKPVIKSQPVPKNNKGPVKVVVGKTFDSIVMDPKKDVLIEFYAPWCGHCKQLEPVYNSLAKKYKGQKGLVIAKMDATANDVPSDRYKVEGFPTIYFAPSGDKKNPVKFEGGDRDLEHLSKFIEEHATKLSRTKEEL
Sequence of Glutamine--fructose-6-phosphate aminotransferase [isomerizing] 1 (Homo sapiens) (Q06210 whole entry): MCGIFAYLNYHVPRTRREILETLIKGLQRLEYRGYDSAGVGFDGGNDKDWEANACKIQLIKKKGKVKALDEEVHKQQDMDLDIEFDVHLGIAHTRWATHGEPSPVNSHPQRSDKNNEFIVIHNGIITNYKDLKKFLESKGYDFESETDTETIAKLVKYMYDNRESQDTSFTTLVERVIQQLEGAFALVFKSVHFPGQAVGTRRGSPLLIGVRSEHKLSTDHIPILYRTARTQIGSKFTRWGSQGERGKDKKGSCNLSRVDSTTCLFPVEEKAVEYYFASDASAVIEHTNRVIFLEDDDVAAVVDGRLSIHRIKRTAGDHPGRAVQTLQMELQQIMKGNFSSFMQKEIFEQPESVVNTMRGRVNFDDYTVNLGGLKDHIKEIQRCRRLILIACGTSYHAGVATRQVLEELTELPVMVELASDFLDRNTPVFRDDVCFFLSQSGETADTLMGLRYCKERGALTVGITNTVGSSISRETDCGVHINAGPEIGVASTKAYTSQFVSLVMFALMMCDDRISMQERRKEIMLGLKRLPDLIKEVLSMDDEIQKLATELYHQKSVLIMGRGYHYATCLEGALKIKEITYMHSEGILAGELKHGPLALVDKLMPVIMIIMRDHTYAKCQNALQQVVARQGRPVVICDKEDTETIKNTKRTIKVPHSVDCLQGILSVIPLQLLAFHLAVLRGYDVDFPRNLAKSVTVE
Sequence of Platelet-derived growth factor receptor beta (Homo sapiens) (P09619 whole entry, the tested form may be a part): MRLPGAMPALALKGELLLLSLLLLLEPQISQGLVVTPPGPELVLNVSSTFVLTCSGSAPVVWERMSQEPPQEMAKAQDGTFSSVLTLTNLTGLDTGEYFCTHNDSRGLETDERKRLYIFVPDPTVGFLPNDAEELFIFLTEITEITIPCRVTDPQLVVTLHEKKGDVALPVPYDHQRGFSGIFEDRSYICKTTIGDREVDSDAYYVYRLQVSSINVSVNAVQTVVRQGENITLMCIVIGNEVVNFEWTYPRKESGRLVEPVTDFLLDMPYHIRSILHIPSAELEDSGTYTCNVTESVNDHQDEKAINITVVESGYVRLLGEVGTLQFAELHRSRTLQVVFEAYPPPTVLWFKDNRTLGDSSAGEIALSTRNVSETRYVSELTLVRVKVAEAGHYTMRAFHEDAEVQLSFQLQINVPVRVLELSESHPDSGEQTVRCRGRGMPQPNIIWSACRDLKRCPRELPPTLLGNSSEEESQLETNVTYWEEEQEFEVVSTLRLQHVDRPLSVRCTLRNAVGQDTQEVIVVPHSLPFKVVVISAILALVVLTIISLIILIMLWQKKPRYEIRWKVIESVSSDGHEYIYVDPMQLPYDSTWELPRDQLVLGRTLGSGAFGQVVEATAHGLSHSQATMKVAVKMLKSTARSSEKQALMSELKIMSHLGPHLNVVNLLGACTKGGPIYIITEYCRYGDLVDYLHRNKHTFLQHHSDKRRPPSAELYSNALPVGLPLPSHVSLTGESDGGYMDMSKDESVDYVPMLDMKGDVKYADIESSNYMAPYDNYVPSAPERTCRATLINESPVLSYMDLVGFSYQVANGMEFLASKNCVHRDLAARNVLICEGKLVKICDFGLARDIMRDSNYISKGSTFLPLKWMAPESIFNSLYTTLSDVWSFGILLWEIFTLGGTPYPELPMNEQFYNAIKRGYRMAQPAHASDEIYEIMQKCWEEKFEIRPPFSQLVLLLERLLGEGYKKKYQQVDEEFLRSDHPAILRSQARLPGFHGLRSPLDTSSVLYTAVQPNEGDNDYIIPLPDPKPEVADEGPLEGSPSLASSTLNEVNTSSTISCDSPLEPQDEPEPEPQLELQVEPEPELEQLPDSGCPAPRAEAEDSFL
Sequence of Serine/threonine-protein kinase MARK2 (Homo sapiens) (Q7KZI7 whole entry): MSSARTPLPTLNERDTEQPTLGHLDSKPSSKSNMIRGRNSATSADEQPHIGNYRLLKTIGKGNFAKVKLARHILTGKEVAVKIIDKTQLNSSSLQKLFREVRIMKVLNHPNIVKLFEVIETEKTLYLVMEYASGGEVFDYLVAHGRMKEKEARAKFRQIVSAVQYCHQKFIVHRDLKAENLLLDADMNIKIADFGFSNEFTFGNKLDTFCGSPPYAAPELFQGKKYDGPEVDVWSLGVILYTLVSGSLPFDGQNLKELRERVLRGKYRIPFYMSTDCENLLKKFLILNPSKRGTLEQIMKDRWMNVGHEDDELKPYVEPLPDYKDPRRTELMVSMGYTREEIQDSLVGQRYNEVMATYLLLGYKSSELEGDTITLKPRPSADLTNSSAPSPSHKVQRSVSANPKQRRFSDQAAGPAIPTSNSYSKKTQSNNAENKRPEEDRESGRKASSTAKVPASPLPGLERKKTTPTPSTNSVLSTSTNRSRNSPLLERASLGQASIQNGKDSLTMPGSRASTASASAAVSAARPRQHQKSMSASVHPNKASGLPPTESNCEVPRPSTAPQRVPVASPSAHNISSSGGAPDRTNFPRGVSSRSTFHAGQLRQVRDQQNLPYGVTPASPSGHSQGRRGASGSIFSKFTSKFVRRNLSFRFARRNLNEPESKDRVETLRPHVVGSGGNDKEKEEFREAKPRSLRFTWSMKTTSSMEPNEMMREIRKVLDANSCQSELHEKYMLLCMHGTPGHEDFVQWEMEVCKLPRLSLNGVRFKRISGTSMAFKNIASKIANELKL
Sequence of Apoptosis regulator BAX (Homo sapiens) (Q07812 whole entry): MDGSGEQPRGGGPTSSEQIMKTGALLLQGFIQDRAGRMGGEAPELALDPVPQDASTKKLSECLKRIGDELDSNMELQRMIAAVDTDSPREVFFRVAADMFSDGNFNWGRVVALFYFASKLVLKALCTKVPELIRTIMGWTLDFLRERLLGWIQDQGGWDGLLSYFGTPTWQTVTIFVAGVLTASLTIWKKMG
Sequence of Thioredoxin (Homo sapiens) (P10599 whole entry): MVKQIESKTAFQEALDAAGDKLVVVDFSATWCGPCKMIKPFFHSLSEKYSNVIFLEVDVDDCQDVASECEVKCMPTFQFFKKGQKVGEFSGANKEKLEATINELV
Sequence of Membrane-associated progesterone receptor component 1 (Homo sapiens) (O00264 whole entry): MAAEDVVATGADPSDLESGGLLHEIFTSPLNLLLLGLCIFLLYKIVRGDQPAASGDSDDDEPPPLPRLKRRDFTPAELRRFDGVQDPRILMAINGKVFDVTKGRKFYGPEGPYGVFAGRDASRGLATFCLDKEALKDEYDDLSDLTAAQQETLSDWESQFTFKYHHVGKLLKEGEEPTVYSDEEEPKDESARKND

Turning to `C=CC(=O)Nc1ccccc1Nc1nc(Nc2ccc(N3CCN(C)CC3)cc2)ncc1Cl`, the values for the inhibition in experiment [1] and in experiment [2] were -5.7% and 53.3%, respectively.
As to `COc1cc(O)c2c(c1)/C=C/C[C@H](O)[C@H](O)C(=O)/C=C\C[C@H](C)OC2=O`, in experiment [3], the inhibition stood at 54.2%. Also, the Activity in [4] was 0.05%. In the experiment with BaF3, this compound showed an IC50 of 4 nM.
Turning to `C=CC(=O)Nc1ccccc1Nc1nc(Nc2ccc(N3CCN(CCOCCOCCOCCNC(=O)CCCC[C@@H]4SC[C@@H]5NC(=O)N[C@@H]54)CC3)cc2)ncc1Cl`, the result in experiment [5], in experiment [6], in [7], in experiment [8], in [9] and in [10] was Active. In addition, the result in experiment [11], in experiment [12], in [13], in experiment [14], in [15] and in [16] was Active. For the same compound, the result in [17] and in experiment [18] was Active.

A word on the inhibition: it is the relative decrease from the control value, in per cent. As a reminder, the IC50 is the concentration that gives 50% inhibition.
